The sample as a whole holds a higher share of hits than the screen did.
MPTP inh – mitochondrial permeability transition pore inhibitors, primary screen, biochemical, isolated mouse mitochondria, absorbance; 360,000 compounds, 1.4% hits; inhibition, % at 10 µM; Ca2+ swelling absorbance, 30 min; AID 602449, 2012;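 active = inhibition of 50% or more, scaled per plate between neutral and stimulator controls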;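 note: 0% = DMSO wells given calcium and 100% = 1 mM EGTA wells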
DTT redox prof – compounds producing H2O2 with reducing agent – biochemical, NIH compound library profiling, artefact control for MLSCN library redox annotation, primary screen; DTT-dependent redox cycling H2O2, phenol red/HRP absorbance; 100% = 100 µM peroxide control, 0% = buffer; activation, % at 10 µM; 200,000 compounds, 0.03% hits;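 active = activation of at least 50% relative to the plate's high and low controls in the primary single-dose screen; inactive = activation below 50%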;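 note: compound incubated with DTT at 0.8 mM final as the reducing agent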
Lipid droplet – inhibitors of hepatocyte lipid droplet formation, primary screen, imaging, high-throughput imaging, BODIPY stain | AML12 mouse hepatocytes, oleate lipid droplets | inhibition, % at 6.5 µM | 240,000 compounds, 0.4% hits;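 active = lipid droplet intensity inhibited by at least 50%, with more than 500 cells counted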
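Technique: fluorescence imaging, 20x objective, two fields per well / Assay system: AML12 hepatocytes (mouse) / Measure: % inhibition of lipid droplet signal / Doses: 6.5 µM single-point dosing / Incubation: overnight exposure / Reagent: 100 µM oleic acid challenge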
Lmaj promast – Leishmania major promastigote growth inhibition, primary screen; Leishmania major promastigotes, resazurin fluorescence viability; inhibition, % at 10 µM; 200,000 compounds, 9% hits; in the data active = inhibition above about 50%;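 note: promastigotes grown with compound for 44 hours at 28 °C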
T cruzi inh – inhibitors of intracellular T. cruzi growth, primary screen, luminescence, NIH3T3 host cells | T. cruzi beta-gal in NIH3T3, 90 h | inhibition, % (test concentration not listed) | 300,000 compounds, 1.4% hits | AID 1885, 2009;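 active = mean inhibition across valid replicates above about 55%, limit read from the data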;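 note: signal also drops with host cell toxicity which is not excluded here; 0% = plate median of DMSO wells and 100% = zero luminescence signal; higher percent means less beta-gal luminescence so fewer parasites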
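Assay system: NIH/3T3 fibroblasts plus reporter T. cruzi. Amount: NIH/3T3 cells, 5,000 per well. Buffer or medium: DMEM, 2% fetal bovine serum. Doses: compound pinned at 50 nL/well, DMSO. Schedule: ≥90 h infection period, 3 h prior cell attachment. Signal: luminescent β-galactosidase signal after 60 min lysis. Read-out: parasite load inhibition, %.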
Numbers without * were called inactive; x = no result shown.

SMILES	MPTP inh	DTT redox prof	Lipid droplet	Lmaj promast	T cruzi inh
Cc1cccc(NS(=O)(=O)c2ccc(C(=O)NCC(c3ccco3)N(C)C)cc2)c1C (configuration not stated)	1	x	11	x	12
Cc1ccccc1OCC(=O)Nc1ccncc1	4	x	2	x	-7
CCCCc1nnc(NC(=O)c2ccc3[nH]c(=O)c(=O)[nH]c3c2)s1	1	x	5	x	4
C=C(C)COc1ccc(-c2n[nH]c(C)c2Oc2ccccc2OC)c(O)c1	7	0	x	76*	6
O=C(C1CCCO1)N1CCN(S(=O)(=O)c2ccc(Cl)cc2)CC1 (configuration not stated)	1	x	-1	x	2
CC(C)CCNC(=O)C(CC(C)C)N(Cc1ccc2c(c1)OCO2)C(=O)c1snc(C(N)=O)c1N (configuration not stated)	-2	0	1	92*	11
O=C(/C=C/c1cccc(F)c1)Nc1ccc(S(=O)(=O)N2CCOCC2)cc1	-1	x	x	x	x
O=C(O)c1ccccc1Nc1ccc([N+](=O)[O-])c2nonc12	10	x	x	x	-5
CC(C)CNC(=O)c1ccccc1NC(=O)CN(c1ccccc1)S(=O)(=O)N(C)C	2	1	-6	1	18
CCCCOc1ccc(C)cc1CN(CCO)CCO	0	1	6	-2	-6
CN(C)S(=O)(=O)c1ccc(C(=O)NNc2nc(-c3ccccc3)c3cc(Br)ccc3n2)cc1	5	0	-9	71*	18
CCCn1c(Nc2cccc(OC)c2)nc2ccccc21	0	x	-5	x	-14
c1ccc(Cn2nnnc2CN2CCN(Cc3ccc4c(c3)OCO4)CC2)cc1	2	2	x	89*	25
COc1ccccc1N(Cc1ccccc1)S(=O)(=O)c1cccc(C(=O)Nc2ccc(C)cn2)c1	0	x	x	x	62*
COc1ccc(CCN(C(=O)C(F)(F)F)C(C(=O)NC2CCCC2)c2cccs2)cc1 (configuration not stated)	3	2	x	62*	15
O=C(/C=C/c1ccco1)c1ccc(NC(=O)C23CC4CC(CC(C4)C2)C3)cc1	3	1	-1	59*	12
O=C(O)c1cc(NS(=O)(=O)c2ccc(N3CCCCC3)c([N+](=O)[O-])c2)cc(C(=O)O)c1	-2	-1	-1	77*	0
COc1ccc2cc3cc(C(=O)NCCCN4CCOCC4)oc3nc2c1	-1	2	x	98*	58*
CCOC(=O)C1CCCN(C(=O)CCCn2nnnc2CN2CCC(C)CC2)C1 (configuration not stated)	-1	x	-1	x	-5
Cc1ccc(C)c(NS(=O)(=O)c2cc(C(=O)N3CCc4ccccc4C3)ccc2Cl)c1	4	-6	x	98*	56*
CCN(C(=O)c1ccc(S(=O)(=O)N(C)C)cc1)C(C)C(=O)Nc1ccc(C)cc1 (configuration not stated)	1	x	-6	x	4
O=C(NCc1ccccc1)c1cccc2c(-c3ccc(F)c(F)c3)coc12	2	x	x	x	x
O=[N+]([O-])c1ccc(N=Nc2c(O)[nH]c3ccc(F)cc23)cc1	2	x	28	x	5
CC(C)(C)C1N=C(c2ccc3ccccc3c2)OC1=O (configuration not stated)	-2	x	x	x	x
O=C(CN1CCCCC1)NC(=O)NC1CCCC1	-2	0	24	-2	0
SMILES	MPTP inh	DTT redox prof	Lipid droplet	Lmaj promast	T cruzi inh
Cc1ccc(Cn2nnnc2CN2CCC(c3nc4ccc(Cl)cc4[nH]3)CC2)cc1	9	-2	-19	55*	-17
O=S(=O)(NC1CCN(Cc2ccccc2)CC1)c1ccc2ccccc2c1	-1	-1	1	89*	11
Cc1c(S(=O)(=O)Nc2ccc(Oc3ccccc3)cc2)c(=O)n(C)c(=O)n1C	0	x	-9	x	2
CCCCCC(=O)Nc1cccc(C2=NOC3(C2)C[C@@H](C(N)=O)N(C(=O)c2ccc(Cl)cc2)C3)c1 (some centres not stated)	0	x	x	x	60*
O=C(N/N=C/c1ccc(O)cc1O)NC12CC3CC(CC(C3)C1)C2	1	x	-5	x	5
Cc1ccc(NC2=C(NC(=O)c3ccccc3)C(=O)c3ccccc3C2=O)cc1Cl	6	2	-7	98*	-1
O=C(CCc1ccc(S(=O)(=O)N2CCOCC2)cc1)OCC(=O)c1ccccc1F	-1	x	x	x	x
O=C1C(Cc2cccc([N+](=O)[O-])c2)SC(=Nc2ccccc2)N1c1ccccc1 (configuration not stated)	-1	0	-62	45	0
COc1ccc(/C=N/Nc2ncnc3c2[nH]c2ccccc23)c(OC)c1OC	4	0	-4	66*	0
CC[n+]1ccccc1/C=C1\Sc2ccc(C)cc2N1C	1	x	x	x	63*
CC(C)CNC(=O)C1(C)CCCN1C(=O)c1cccnc1Oc1ccccc1 (configuration not stated)	-1	x	x	x	x
COc1ccc(CN(C(=O)c2oc3ccccc3c2C)C2CCS(=O)(=O)C2)cc1 (configuration not stated)	-1	3	1	54*	9
COc1ccc2c3c(cccc13)N(C)N=C2C	2	-1	x	100*	27
Cc1ncc([N+](=O)[O-])n1Cc1cccc(F)c1	3	-1	15	85*	10
CN(C)CCN(C(=O)c1ccc2c(c1)OCCO2)c1nc2ccc(Cl)cc2s1	-1	-1	5	0	57*
Cc1ccc(CNC(=O)C2CCN(S(=O)(=O)c3c(C)noc3/C=C/N(C)C)CC2)cc1	0	x	-31	x	-3
Cc1cnc(NC(=O)Cc2ccc(Br)cc2)s1	4	x	11	x	-26
Cc1c(Cc2ccccc2)c(NCCN(C)C)n2c(nc3ccccc32)c1C#N	-4	x	1	x	56*
CCN(C(=O)c1cc2c(=O)[nH]c3ccc(C)cc3c2s1)c1ccccc1C	0	x	-14	x	56*
COc1ccc(Br)cc1/C=N/NC(=O)c1ccco1	-1	26	0	2	-11
Brc1ccc(C2=Nn3c(Cn4nnc5ccccc54)nnc3SC2)cc1	5	x	-11	x	4
Cc1oc2c(CN3CCOCC3)c(O)ccc2c(=O)c1-c1ccc(Br)cc1	-3	2	-25	99*	-2
COc1ccc(C(=O)Nc2cccc(C(=O)NCc3ccccc3)c2)cc1	-1	-1	x	2	-6
CCc1nc(C)cn1S(=O)(=O)c1ccc([N+](=O)[O-])cc1	-1	-1	-19	100*	-3
Cc1ccc(NC(=O)CSc2nccn2C)cc1S(=O)(=O)N1CCOCC1	-1	0	-10	57*	14
COc1ccc(-c2csc(Cc3nnc4n3CCCCC4)n2)cc1OC	-1	3	x	60*	30
CC(C)Oc1ccccc1/C=N/n1nnnc1N	2	x	x	x	4
COc1ccc(/C=C/C(=O)C23CC4CC(CC(C4)C2)C3)cc1CN1CCOCC1	-1	-1	5	66*	48
c1ccc2oc(-c3ccc(Nc4nc(N5CCCCC5)nc(N5CCOCC5)n4)cc3)nc2c1	x	2	x	74*	15
